ChEMBL document CHEMBL5046302, “Identification and Evaluation of Brominated Carbazoles as a Novel Antibiotic Adjuvant Scaffold in MRSA” (2022)
Calls of active or inactive are those of the source. The rule behind the calls is not given here.

Experiments:
Format in all cases: functional
[1] = system: Staphylococcus aureus; test: Potentiation of ceftazidime induced antibacterial activity against methicillin-resistant Staphylococcus aureus COL assessed as fold change in ceftazidime MIC at 25 uM after 18 hrs by CLSI protocol based broth microdilution assay
[2] = system: Staphylococcus aureus; test: Potentiation of ceftazidime induced antibacterial activity against methicillin-resistant Staphylococcus aureus ATCC 43300 assessed as fold change in ceftazidime MIC at 25 uM after 18 hrs by CLSI protocol based broth microdilution assay
[3] = system: Staphylococcus aureus; test: Potentiation of ampicillin induced antibacterial activity against methicillin-resistant Staphylococcus aureus COL assessed as ampicillin MIC at 25 uM after 18 hrs by CLSI protocol based broth microdilution assay
[4] = system: Staphylococcus aureus; test: Upregulation of mecA gene expression in methicillin-resistant Staphylococcus aureus ATCC 43300 at 25 uM by RT-PCR method
[5] = system: Staphylococcus aureus; test: Potentiation of methicillin induced antibacterial activity against methicillin-resistant Staphylococcus aureus COL assessed as methicillin MIC at 25 uM after 18 hrs by CLSI protocol based broth microdilution assay
[6] = system: Staphylococcus aureus; test: Potentiation of oxacillin induced antibacterial activity against methicillin-resistant Staphylococcus aureus USA300 harboring stk1 deletion mutant assessed as oxacillin MIC at 25 uM after 18 hrs by CLSI protocol based broth microdilution assay
[7] = system: Staphylococcus aureus; test: Potentiation of ampicillin induced antibacterial activity against methicillin-resistant Staphylococcus aureus USA100 assessed as ampicillin MIC at 25 uM after 18 hrs by CLSI protocol based broth microdilution assay
[8] = system: Staphylococcus aureus; test: Potentiation of ampicillin induced antibacterial activity against methicillin-resistant Staphylococcus aureus USA300 assessed as fold change in ampicillin MIC at 25 uM after 18 hrs by CLSI protocol based broth microdilution assay
[9] = system: Staphylococcus aureus; test: Upregulation of mecA gene expression in methicillin-resistant Staphylococcus aureus USA300 at 25 uM by RT-PCR method
[10] = system: Staphylococcus aureus; test: Potentiation of cefoxitin induced antibacterial activity against methicillin-resistant Staphylococcus aureus USA300 assessed as fold change in cefoxitin MIC at 25 uM after 18 hrs by CLSI protocol based broth microdilution assay
[11] = system: Staphylococcus aureus; test: Potentiation of oxacillin induced antibacterial activity against methicillin-resistant Staphylococcus aureus ATCC 43300 assessed as oxacillin MIC at 25 uM after 18 hrs by CLSI protocol based broth microdilution assay
[12] = system: Staphylococcus aureus; test: Upregulation of mecA gene expression in methicillin-resistant Staphylococcus aureus USA300 at 50 uM by RT-PCR method
[13] = system: Staphylococcus aureus; test: Potentiation of oxacillin induced antibacterial activity against methicillin-resistant Staphylococcus aureus assessed as fold decrease in blaI gene expression at 50 uM by RT-qPCR analysis
Summary of the method: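 Fold dampening is the relative mRNA level of the gene, normalised to 16S rRNA, in oxacillin-treated cells divided by that in cells cotreated with oxacillin plus carbazole. Carbazole was used at 25 or 50 μM, as given in each line.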

Row | SMILES | fold change (FC) [1] | fold change (FC) [2] | MIC [3] | Activity [4] | MIC [5] | MIC [6] | MIC [7] | fold change (FC) [8] | Activity [9] | fold change (FC) [10] | MIC [11] | Activity [12] | fold change (FC) [13]
1 | Brc1cccc2[nH]c3ccccc3c12 | 1 | 2 | 32 µg/mL | inactive | 1020 µg/mL | 0.25 µg/mL | 8 µg/mL | 4 | inactive | 4 | 4 µg/mL | – | –
2 | Brc1cccc2c1[nH]c1ccccc12 | – | – | – | – | – | – | – | – | – | – | – | inactive | 1.36
